Measured values pooled from the literature.
Each line is one published result; the experiments were not run side by side.
Target: Casein kinase I isoform alpha (CSNK1A1, Homo sapiens, UniProt P48729)

Structure (SMILES) | test | setting | endpoint | result
N#CC1(c2ccccn2)CCN(Cc2cc(C(=O)O)c(=O)n3ccccc23)CC1 | cell-free assay, competition with immobilised ligand | 1 µM | remaining binding | 100%
Nc1ncc(-c2nc(N3CCOCC3)nc(N3CCOCC3)n2)c(C(F)F)n1 | binding, competition with immobilised ligand | 10 µM | remaining binding | 72%
Cc1nn(C)cc1-c1nc2c(N3CCN(Cc4ccc(Cl)cc4)CC3)c(Cl)cnc2[nH]1 | binding, competition with immobilised ligand | 1 µM | remaining binding | 77%
COc1ncccc1-c1cnn2ccc(N3CCN(C(=O)OC(C)C)CC3)nc12 | binding, competition with immobilised ligand | 1 µM | remaining binding | 100%
Cn1cc(-c2cccc(N3CCc4c(sc5c4CC(C)(C)C5)C3=O)c2CO)cc(Nc2ccncn2)c1=O | enzyme activity, inhibitor | 1 µM | inhibition | 6%
Cn1cncc1[C@](O)(COc1ccc(C#N)cc1-c1ccc(OC(F)(F)F)cc1)c1ccc(C#N)cc1 | cell-free assay, competition with immobilised ligand | 1 µM | remaining binding | 100%
Cn1cc(-c2cc(F)cc(N3CCn4c(cc5c4CCCC5)C3=O)c2CO)cc(Nc2ccc(N3CCN(C4COC4)CC3)cn2)c1=O | enzyme activity, inhibitor | 0.1 µM | inhibition | 4%
O=c1[nH]c2ccccc2n1C1CCN(Cc2ccc(-c3[nH]c4cc5ncnc5cc4nc3-c3ccccc3)cc2)CC1 | cell-free assay | 0.5 µM | remaining signal | 96%
